Experimental findings from ChEMBL document CHEMBL5653631, “A Potent and Selective ULK1 Inhibitor Suppresses Autophagy and Sensitizes Cancer Cells to Nutrient Stress” (iScience, 2018) are described below.

Assay [1] deals with Myosin light chain kinase 2, skeletal/cardiac muscle (Homo sapiens) (UniProt Q9H1R3). The experiment in a line: Inhibition of human recombinant skMLCK at 40 nM in presence of ATP by radiometric assay relative to control.
For assay [2], the target named is MAP kinase-activated protein kinase 3 (Homo sapiens) (UniProt Q16644). Briefly: Inhibition of human recombinant MAPKAPK3 at 40 nM related to control ULK1.
For assay [3], the target named is T1, Cytoplasmic tyrosine-protein kinase BMX (Homo sapiens) (UniProt P51813).
T1 sequence (whole entry): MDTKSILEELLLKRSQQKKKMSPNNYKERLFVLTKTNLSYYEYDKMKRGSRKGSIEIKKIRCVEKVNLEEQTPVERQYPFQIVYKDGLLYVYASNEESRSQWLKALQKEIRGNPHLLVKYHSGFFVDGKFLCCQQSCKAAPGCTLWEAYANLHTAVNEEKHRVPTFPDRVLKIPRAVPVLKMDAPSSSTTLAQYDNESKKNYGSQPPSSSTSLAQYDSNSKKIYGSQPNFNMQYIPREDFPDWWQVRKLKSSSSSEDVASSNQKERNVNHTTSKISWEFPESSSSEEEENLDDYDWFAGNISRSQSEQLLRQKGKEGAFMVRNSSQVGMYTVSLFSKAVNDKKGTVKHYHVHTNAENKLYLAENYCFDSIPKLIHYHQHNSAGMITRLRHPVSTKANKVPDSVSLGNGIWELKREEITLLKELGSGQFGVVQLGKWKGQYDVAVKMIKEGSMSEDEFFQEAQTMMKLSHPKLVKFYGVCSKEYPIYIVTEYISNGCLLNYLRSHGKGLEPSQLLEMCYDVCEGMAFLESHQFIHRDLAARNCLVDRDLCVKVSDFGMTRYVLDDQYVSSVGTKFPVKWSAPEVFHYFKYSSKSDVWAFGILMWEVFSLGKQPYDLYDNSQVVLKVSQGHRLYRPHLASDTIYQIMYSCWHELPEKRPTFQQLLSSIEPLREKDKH
The experiment in a line: Inhibition of human recombinant BMX at 500 nM in presence of ATP by radiometric assay relative to control. In outline: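 Part of a radiometric in vitro activity panel of 327 recombinant human kinases. Each kinase was tested in duplicate at one inhibitor concentration. Activity remaining was expressed as a percentage of the vehicle control, and percent inhibition was taken as 100 minus that value.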

Assay [4] concerns the target Cyclin-dependent kinase 1 (Homo sapiens) (UniProt P06493). Briefly: Inhibition of human recombinant CDC2 at 500 nM related to control ULK1.
The target of assay [5] is Macrophage colony-stimulating factor 1 receptor (Homo sapiens) (UniProt P07333). Briefly: Inhibition of human recombinant FMS at 500 nM related to control ULK1.
For assay [6], the target named is Serine/threonine-protein kinase/endoribonuclease IRE1 (Homo sapiens) (UniProt O75460). The experiment in a line: Inhibition of human recombinant IRE1 at 500 nM related to control ULK1.
The target in assay [7] is Serine/threonine-protein kinase N1 (Homo sapiens) (UniProt Q16512). Briefly: Inhibition of human recombinant PKN1 at 500 nM related to control ULK1.
Assay [8] addresses T2, Serine/threonine-protein kinase PLK4 (Homo sapiens) (UniProt O00444).
T2 sequence (whole entry): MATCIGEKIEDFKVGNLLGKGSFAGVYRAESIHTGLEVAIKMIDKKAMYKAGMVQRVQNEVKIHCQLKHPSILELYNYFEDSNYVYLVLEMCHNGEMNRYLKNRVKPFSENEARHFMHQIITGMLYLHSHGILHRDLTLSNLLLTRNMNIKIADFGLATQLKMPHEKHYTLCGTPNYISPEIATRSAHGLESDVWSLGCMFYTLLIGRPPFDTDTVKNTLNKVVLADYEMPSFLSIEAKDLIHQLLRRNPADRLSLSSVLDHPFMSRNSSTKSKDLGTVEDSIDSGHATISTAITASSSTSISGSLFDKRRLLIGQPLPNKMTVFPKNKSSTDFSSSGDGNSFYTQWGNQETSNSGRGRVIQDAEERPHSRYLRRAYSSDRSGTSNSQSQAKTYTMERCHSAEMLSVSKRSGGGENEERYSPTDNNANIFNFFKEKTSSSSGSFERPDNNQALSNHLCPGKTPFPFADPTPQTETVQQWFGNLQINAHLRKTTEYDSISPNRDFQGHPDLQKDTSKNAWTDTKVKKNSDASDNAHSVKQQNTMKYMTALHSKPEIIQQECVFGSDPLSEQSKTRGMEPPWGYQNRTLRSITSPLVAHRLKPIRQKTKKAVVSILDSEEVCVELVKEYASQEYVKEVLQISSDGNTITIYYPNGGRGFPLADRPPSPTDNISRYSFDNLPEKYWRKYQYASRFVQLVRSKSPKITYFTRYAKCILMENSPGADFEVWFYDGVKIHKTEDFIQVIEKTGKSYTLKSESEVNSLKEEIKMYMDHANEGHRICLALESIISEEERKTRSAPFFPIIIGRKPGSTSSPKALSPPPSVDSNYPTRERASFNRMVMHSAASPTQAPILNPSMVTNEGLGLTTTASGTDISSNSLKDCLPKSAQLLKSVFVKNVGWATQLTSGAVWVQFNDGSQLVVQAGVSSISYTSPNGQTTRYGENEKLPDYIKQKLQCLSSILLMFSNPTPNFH
Briefly: Inhibition of human recombinant PLK4 at 500 nM related to control ULK1.

Assay [9] deals with T3, Testis-specific serine/threonine-protein kinase 2 (Homo sapiens) (UniProt Q96PF2).
T3 sequence (whole entry): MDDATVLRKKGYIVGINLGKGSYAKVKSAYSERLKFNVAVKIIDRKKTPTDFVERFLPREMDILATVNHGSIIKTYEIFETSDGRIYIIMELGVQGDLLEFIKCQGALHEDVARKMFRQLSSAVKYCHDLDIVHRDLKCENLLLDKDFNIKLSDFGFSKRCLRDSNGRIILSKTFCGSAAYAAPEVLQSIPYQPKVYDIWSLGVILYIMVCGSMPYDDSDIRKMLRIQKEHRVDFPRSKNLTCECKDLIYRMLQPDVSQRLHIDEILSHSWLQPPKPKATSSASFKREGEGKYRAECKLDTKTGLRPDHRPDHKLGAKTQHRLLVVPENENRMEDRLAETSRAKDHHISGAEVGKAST
The experiment in a line: Inhibition of human recombinant TSSK2 at 15 nM in presence of ATP by radiometric assay relative to control.

The target of assay [10] is Activin receptor type-1-like (Homo sapiens) (UniProt P37023). The experiment in a line: Inhibition of human recombinant ALK1 at 15 nM related to control ULK1. In outline: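 Panel of 327 recombinant human kinases, each assayed in vitro by radiometric activity assay in duplicate at a single inhibitor concentration per compound, chosen with reference to its ULK1 inhibition. Activity remaining was expressed as percent of vehicle control, and percent inhibition was calculated as 100 minus percent activity remaining.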

A word on the inhibition: it is the relative decrease from the control value, in per cent.

Cyclin-dependent kinase 1 (Homo sapiens), sequence (P06493 whole entry, looked up): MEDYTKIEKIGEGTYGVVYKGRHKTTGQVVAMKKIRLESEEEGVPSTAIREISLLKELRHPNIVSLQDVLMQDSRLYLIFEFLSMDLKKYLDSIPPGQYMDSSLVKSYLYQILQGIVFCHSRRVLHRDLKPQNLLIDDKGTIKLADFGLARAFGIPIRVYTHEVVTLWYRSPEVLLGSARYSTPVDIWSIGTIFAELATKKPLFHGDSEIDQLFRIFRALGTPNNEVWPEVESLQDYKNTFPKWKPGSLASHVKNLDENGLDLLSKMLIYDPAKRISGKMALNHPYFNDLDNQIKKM
Activin receptor type-1-like (Homo sapiens), sequence (P37023 whole entry): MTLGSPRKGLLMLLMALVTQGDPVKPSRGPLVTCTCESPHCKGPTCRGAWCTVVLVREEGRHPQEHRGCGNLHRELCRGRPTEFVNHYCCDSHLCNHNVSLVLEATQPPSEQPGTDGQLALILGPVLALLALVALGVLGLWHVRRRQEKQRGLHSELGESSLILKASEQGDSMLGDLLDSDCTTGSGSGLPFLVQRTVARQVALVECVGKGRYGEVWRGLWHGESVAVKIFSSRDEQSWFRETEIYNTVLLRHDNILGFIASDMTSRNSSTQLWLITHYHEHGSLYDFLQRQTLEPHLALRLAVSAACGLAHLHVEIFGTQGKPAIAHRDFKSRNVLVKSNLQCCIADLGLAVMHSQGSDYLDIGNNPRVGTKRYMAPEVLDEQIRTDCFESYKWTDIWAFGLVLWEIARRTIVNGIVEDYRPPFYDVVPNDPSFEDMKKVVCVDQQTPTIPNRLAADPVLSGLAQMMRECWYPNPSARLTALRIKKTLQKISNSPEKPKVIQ
Myosin light chain kinase 2, skeletal/cardiac muscle (Homo sapiens), sequence (Q9H1R3 whole entry): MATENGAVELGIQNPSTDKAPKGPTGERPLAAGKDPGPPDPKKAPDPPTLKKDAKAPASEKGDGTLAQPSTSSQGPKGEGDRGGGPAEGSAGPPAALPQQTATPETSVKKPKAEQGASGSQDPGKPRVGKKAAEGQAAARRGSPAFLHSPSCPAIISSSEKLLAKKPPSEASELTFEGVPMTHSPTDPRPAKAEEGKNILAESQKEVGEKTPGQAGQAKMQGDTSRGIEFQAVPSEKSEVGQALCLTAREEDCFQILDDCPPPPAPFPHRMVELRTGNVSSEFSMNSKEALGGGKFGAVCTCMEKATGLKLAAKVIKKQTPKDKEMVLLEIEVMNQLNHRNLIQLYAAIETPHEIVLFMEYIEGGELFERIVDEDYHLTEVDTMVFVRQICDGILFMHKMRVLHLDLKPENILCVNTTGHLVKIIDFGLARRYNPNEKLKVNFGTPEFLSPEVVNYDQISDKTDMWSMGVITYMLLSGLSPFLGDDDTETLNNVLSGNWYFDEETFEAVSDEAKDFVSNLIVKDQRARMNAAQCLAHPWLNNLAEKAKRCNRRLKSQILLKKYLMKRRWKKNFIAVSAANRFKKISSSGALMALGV
Macrophage colony-stimulating factor 1 receptor (Homo sapiens), sequence (P07333 whole entry): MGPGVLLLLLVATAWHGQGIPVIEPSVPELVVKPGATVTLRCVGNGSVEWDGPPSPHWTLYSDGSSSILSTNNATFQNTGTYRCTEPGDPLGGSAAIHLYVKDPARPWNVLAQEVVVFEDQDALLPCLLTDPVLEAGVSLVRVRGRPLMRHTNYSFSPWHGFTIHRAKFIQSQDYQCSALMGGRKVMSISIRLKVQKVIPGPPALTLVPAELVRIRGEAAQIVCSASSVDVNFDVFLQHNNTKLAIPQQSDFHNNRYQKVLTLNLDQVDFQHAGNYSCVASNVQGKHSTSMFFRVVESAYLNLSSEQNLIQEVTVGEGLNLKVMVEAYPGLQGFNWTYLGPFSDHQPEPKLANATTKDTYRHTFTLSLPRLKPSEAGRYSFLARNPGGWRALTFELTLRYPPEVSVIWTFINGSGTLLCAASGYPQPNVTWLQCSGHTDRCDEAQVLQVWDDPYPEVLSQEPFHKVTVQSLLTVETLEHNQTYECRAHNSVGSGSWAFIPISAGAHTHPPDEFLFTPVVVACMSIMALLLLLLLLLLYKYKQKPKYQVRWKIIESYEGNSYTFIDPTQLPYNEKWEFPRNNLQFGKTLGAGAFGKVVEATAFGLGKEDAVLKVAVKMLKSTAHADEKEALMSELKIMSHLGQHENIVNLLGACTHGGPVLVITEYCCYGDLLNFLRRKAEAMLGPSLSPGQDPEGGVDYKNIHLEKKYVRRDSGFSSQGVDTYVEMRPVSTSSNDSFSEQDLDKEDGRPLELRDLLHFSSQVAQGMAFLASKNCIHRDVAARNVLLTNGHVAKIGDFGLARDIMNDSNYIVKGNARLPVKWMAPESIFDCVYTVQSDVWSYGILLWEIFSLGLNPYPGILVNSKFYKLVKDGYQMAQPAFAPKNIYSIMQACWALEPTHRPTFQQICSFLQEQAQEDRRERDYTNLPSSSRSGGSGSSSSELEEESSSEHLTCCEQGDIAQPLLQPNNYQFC
Serine/threonine-protein kinase/endoribonuclease IRE1 (Homo sapiens), sequence (O75460 19-977 limits assumed): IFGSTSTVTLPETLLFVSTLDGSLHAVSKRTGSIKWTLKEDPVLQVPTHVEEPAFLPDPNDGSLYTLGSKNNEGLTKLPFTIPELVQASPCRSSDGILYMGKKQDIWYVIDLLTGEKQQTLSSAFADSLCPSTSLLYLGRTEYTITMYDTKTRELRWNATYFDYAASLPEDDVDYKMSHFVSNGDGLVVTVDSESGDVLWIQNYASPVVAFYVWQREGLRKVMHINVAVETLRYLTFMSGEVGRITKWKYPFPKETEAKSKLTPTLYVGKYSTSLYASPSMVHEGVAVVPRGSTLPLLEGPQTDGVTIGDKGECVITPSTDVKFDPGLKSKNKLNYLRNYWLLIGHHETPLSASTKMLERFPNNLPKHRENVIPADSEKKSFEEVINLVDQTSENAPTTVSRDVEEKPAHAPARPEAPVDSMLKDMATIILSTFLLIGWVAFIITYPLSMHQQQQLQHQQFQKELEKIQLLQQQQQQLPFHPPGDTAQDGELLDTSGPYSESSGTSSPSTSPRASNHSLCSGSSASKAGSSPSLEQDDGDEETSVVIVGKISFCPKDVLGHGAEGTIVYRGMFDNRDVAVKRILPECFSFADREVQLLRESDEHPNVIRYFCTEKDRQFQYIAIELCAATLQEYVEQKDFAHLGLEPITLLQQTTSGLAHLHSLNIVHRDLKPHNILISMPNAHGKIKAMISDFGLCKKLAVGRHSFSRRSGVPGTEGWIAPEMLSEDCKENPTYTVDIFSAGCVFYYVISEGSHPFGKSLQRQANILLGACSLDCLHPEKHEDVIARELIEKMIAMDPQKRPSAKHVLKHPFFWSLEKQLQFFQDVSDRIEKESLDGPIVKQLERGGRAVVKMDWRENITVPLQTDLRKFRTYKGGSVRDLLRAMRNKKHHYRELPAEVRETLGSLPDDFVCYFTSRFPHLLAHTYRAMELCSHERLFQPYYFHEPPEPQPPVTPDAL
MAP kinase-activated protein kinase 3 (Homo sapiens), sequence (Q16644 whole entry, looked up): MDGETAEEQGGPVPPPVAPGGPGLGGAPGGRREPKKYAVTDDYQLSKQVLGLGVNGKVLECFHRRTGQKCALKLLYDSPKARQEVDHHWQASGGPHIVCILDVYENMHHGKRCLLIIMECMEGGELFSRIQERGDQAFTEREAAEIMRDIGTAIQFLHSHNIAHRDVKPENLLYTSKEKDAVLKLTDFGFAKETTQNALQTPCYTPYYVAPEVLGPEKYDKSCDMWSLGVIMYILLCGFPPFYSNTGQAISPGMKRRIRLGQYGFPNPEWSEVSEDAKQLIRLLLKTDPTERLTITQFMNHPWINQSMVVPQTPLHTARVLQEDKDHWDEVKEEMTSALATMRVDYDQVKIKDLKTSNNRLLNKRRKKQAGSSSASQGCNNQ
Serine/threonine-protein kinase N1 (Homo sapiens), sequence (Q16512 2-942 limits assumed): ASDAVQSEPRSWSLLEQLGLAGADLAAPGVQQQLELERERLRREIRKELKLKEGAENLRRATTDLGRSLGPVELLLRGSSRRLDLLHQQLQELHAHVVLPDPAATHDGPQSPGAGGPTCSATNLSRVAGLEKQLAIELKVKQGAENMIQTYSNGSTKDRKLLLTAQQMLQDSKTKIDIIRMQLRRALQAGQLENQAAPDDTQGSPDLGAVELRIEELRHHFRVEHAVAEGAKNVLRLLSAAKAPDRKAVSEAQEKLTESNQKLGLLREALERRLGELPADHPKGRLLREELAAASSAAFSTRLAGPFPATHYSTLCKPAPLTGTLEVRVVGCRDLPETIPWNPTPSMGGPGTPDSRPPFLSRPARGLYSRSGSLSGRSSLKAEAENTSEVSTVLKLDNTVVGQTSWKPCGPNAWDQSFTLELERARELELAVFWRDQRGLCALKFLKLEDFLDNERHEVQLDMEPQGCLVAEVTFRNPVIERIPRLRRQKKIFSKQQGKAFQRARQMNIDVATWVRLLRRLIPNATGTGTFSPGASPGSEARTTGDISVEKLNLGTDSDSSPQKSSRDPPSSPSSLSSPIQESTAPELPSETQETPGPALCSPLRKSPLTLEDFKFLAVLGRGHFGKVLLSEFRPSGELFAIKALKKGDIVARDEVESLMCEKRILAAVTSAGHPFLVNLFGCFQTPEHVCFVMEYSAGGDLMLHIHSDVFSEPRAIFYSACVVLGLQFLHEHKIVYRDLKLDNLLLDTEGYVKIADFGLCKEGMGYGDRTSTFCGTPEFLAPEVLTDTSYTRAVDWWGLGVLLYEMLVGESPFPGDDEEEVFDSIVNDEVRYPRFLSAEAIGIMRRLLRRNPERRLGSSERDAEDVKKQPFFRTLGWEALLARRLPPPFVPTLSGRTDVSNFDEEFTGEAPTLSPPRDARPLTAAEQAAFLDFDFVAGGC

For `O=C(N[C@@H](C1CC1)C(F)(F)F)c1cc(-c2cnn3cc(-c4ccc(F)cc4)cnc23)cs1`, in assay [1], the inhibition was 0%. Moreover, the fold change (FC) in assay [2] is 0.
On to `CNC(=O)c1ccccc1Oc1nc(Nc2cc(OC)c(OC)c(OC)c2)ncc1Br`, for which, in assay [3], the inhibition stood at 16%. Further, the fold change (FC) in [4] worked out at 0.41; in assay [5], 0.26; in assay [6], 0; in assay [7], 0; in assay [8] it was 0.62.
For `CC(C)[C@H](NC(=O)c1cc(-c2cnn3cc(-c4ccc(OCCN5CCCCC5)cc4)cnc23)cs1)C(F)(F)F`, the inhibition in assay [9] is 1%. Further, in assay [10], the fold change (FC) came to 0.08.
